# Reference: ChEMBL document CHEMBL4138085, “Design, synthesis and antimicrobial evaluation of novel benzimidazole-incorporated sulfonamide analogues” (Eur J Med Chem, 2017)
# Assays:
# Aspergillus flavus = test: Antifungal activity against Aspergillus flavus after 24 hrs by NCCLS two fold broth microdilution method; format: functional
# Method in brief: (§1)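 Two-fold serial microdilution following NCCLS. A spore suspension in sterile distilled water was prepared from one-day-old cultures grown on Sabouraud agar and adjusted to a final 1–5 × 10^3 spores/mL. DMSO stocks were diluted in RPMI 1640 to eleven concentrations (0.5–512 µg/mL), inoculated and held at 35 °C for 24 h. Growth was read visually and spectrophotometrically, MIC was the lowest concentration with complete inhibition, and runs were in triplicate.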
# Escherichia coli = test: Antibacterial activity against Escherichia coli ATCC 8099 after 24 hrs by NCCLS two fold broth microdilution method; format: functional; conditions: ATCC 8099, 24 h
# Method in brief: (§2)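 Two-fold serial broth microdilution in 96-well plates following NCCLS. Plates were inoculated and incubated at 37 °C for 24 h, with growth read visually and spectrophotometrically. MIC was taken as the lowest concentration giving complete growth inhibition. Run in triplicate, with a DMSO-plus-inoculum solvent control.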
# Staphylococcus aureus [1] = test: Antibacterial activity against methicillin-resistant Staphylococcus aureus N315 after 24 hrs by NCCLS two fold broth microdilution method; format: functional; conditions: N315, 24 h
# Method in brief: (§3)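 Two-fold serial broth microdilution per NCCLS. Chloromycin and norfloxacin as reference drugs; DMSO with inoculum, no drug, as solvent control. Incubation 37 °C for 24 h. Growth read visually and spectrophotometrically. MIC is the lowest concentration completely inhibiting growth; triplicate.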
# Pseudomonas aeruginosa = test: Antibacterial activity against Pseudomonas aeruginosa ATCC 27853 after 24 hrs by NCCLS two fold broth microdilution method; format: functional; conditions: ATCC 27853, 24 h; method in brief: as §2
# Bacillus subtilis = test: Antibacterial activity against Bacillus subtilis ATCC 21216 after 24 hrs by NCCLS two fold broth microdilution method; format: functional; conditions: ATCC 21216, 24 h
# Method in brief: as §2, with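 “NCCLS. Compounds were dissolved in DMSO as stocks, then diluted in Mueller–Hinton broth to final concentrations of 0.5–512 µg/mL.” for “NCCLS.”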
# Cyberlindnera jadinii = test: Antifungal activity against Candida utilis after 24 hrs by NCCLS two fold broth microdilution method; format: functional; conditions: Williopsis jadinii; method in brief: as §1
# Staphylococcus aureus [2] = test: Antibacterial activity against Staphylococcus aureus ATCC 25923 after 24 hrs by NCCLS two fold broth microdilution method; format: functional; conditions: ATCC 25923, 24 h
# Method in brief: as §2, with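 “NCCLS. Compounds were dissolved in DMSO as stocks, then diluted in Mueller–Hinton broth to final concentrations of 0.5–512 µg/mL.” for “NCCLS.”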
# Candida albicans = test: Antifungal activity against Candida albicans ATCC 76615 after 24 hrs by NCCLS two fold broth microdilution method; format: functional; conditions: ATCC 76615, 24 h; method in brief: as §1
# Micrococcus luteus = test: Antibacterial activity against Micrococcus luteus ATCC 4698 after 24 hrs by NCCLS two fold broth microdilution method; format: functional; conditions: NCTC 2665, 24 h
# Method in brief: as §2, with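 “NCCLS. Compounds were dissolved in DMSO as stocks, then diluted in Mueller–Hinton broth to final concentrations of 0.5–512 µg/mL.” for “NCCLS.”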
# Bacillus = test: Antibacterial activity against Bacillus proteus ATCC 13315 after 24 hrs by NCCLS two fold broth microdilution method; format: functional; conditions: ATCC 13315, 24 h
# Method in brief: as §2, with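 “NCCLS. Compounds were dissolved in DMSO as stocks, then diluted in Mueller–Hinton broth to final concentrations of 0.5–512 µg/mL.” for “NCCLS.”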
# Pichia norvegensis = test: Antifungal activity against Candida mycoderma after 24 hrs by NCCLS two fold broth microdilution method; format: functional
# Saccharomyces cerevisiae = test: Antifungal activity against Saccharomyces cerevisiae after 24 hrs by NCCLS two fold broth microdilution method; format: functional; method in brief: as §1
# Salmonella typhi = test: Antibacterial activity against Bacillus typhi after 24 hrs by NCCLS two fold broth microdilution method; format: functional, Salmonella enterica subsp. enterica serovar Typhi; conditions: Salmonella enterica
# Method in brief: as §3, with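 “NCCLS. DMSO stocks diluted in Mueller–Hinton broth to 512, 256, 128, 64, 32, 16, 8, 4, 2, 1, 0.5 µg/mL.” for “NCCLS.”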
Structure (SMILES),MIC (Aspergillus flavus),MIC (Escherichia coli),MIC (Staphylococcus aureus [1]),MIC (Pseudomonas aeruginosa),MIC (Bacillus subtilis),MIC (Cyberlindnera jadinii),MIC (Staphylococcus aureus [2]),MIC (Candida albicans),MIC (Micrococcus luteus),MIC (Bacillus),MIC (Pichia norvegensis),MIC (Saccharomyces cerevisiae),MIC (Salmonella typhi)
Nc1ccc(S(=O)(=O)Cc2nc3ccccc3n2Cc2ccccc2Cl)cc1,32 µg/mL,128 µg/mL,32 µg/mL,16 µg/mL,16 µg/mL,512 µg/mL,16 µg/mL,16 µg/mL,64 µg/mL,256 µg/mL,512 µg/mL,512 µg/mL,16 µg/mL
CCCCCCCn1c(CS(=O)(=O)c2ccc(N)cc2)nc2ccccc21,512 µg/mL,512 µg/mL,512 µg/mL,512 µg/mL,512 µg/mL,512 µg/mL,512 µg/mL,512 µg/mL,128 µg/mL,512 µg/mL,512 µg/mL,64 µg/mL,512 µg/mL
Nc1ccc(S(=O)(=O)Cc2nc3ccccc3n2Cc2ccc(Cl)cc2Cl)cc1,4 µg/mL,16 µg/mL,128 µg/mL,32 µg/mL,32 µg/mL,2 µg/mL,8 µg/mL,16 µg/mL,64 µg/mL,128 µg/mL,512 µg/mL,256 µg/mL,128 µg/mL
CCCCCCn1c(CS(=O)(=O)c2ccc(NC(C)=O)cc2)nc2ccccc21,512 µg/mL,512 µg/mL,512 µg/mL,512 µg/mL,128 µg/mL,512 µg/mL,512 µg/mL,512 µg/mL,256 µg/mL,256 µg/mL,512 µg/mL,512 µg/mL,512 µg/mL
CC(=O)Nc1ccc(S(=O)(=O)Cc2nc3ccccc3n2Cc2ccccc2Cl)cc1,8 µg/mL,32 µg/mL,32 µg/mL,16 µg/mL,32 µg/mL,512 µg/mL,32 µg/mL,32 µg/mL,64 µg/mL,512 µg/mL,512 µg/mL,512 µg/mL,16 µg/mL
CCCCCCCCCCCCn1c(CS(=O)(=O)c2ccc(NC(C)=O)cc2)nc2ccccc21,512 µg/mL,256 µg/mL,512 µg/mL,512 µg/mL,512 µg/mL,512 µg/mL,512 µg/mL,512 µg/mL,512 µg/mL,512 µg/mL,512 µg/mL,512 µg/mL,512 µg/mL
Nc1ccc(S(=O)(=O)Cc2nc3ccccc3n2Cc2ccc(Cl)c(Cl)c2)cc1,512 µg/mL,512 µg/mL,128 µg/mL,512 µg/mL,512 µg/mL,256 µg/mL,512 µg/mL,64 µg/mL,256 µg/mL,512 µg/mL,512 µg/mL,256 µg/mL,64 µg/mL
CC(=O)Nc1ccc(S(=O)(=O)Cc2nc3ccccc3n2Cc2ccc(Cl)c(Cl)c2)cc1,16 µg/mL,256 µg/mL,512 µg/mL,512 µg/mL,128 µg/mL,512 µg/mL,64 µg/mL,64 µg/mL,256 µg/mL,128 µg/mL,512 µg/mL,32 µg/mL,512 µg/mL
Nc1ccc(S(=O)(=O)Cc2nc3ccccc3n2Cc2ccc(Cl)cc2)cc1,128 µg/mL,64 µg/mL,256 µg/mL,256 µg/mL,8 µg/mL,32 µg/mL,256 µg/mL,256 µg/mL,8 µg/mL,256 µg/mL,16 µg/mL,64 µg/mL,512 µg/mL
